Data as given in ChEMBL document CHEMBL4308831, “Developing a Biased Unmatched Bivalent Ligand (BUmBL) Design Strategy to Target the GPCR Homodimer Allosteric Signaling (cAMP over β-Arrestin 2 Recruitment) Within the Melanocortin Receptors” (J Med Chem, 2018).
Calls of active or inactive are those of the source. The calls are words filed in the database; no cut-off is given here. Non-standard residues stand in square brackets, D forms with d. Residues, ends and D or L forms follow the SMILES beside them. d2Nal = N[C@H](Cc1ccc2ccccc2c1)C(=O)O

What was measured:
Melanocortin receptor 4 [1] = target: T1, Melanocortin receptor 4 (Homo sapiens, UniProt P32245); assay: Agonist activity at human FLAG-tagged MC4R expressed in HTLA cells assessed as induction of beta-arrestin recruitment at 10 uM after 18 hrs by Presto-tango assay relative to NDP-MSH; format: cell-based
How it was run: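 HTLA cells (HEK293 with tTA-luciferase reporter and β-arrestin2-TEV) transiently transfected by calcium phosphate with hMC4R PRESTO-Tango construct (4 µg/plate), held 15–24 h at 35 °C and 3% CO2, then plated at 20,000 cells/well in 1% dialyzed FBS. Ligands 10^-12 to 10^-5 M in HEPES/HBSS pH 7.4, 18 h at 37 °C; Bright-Glo luminescence. Duplicates, ≥3 experiments.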

Melanocortin receptor 4 [2] = target: T1, Melanocortin receptor 4; assay: Selectivity ratio of EC50 for agonist activity at human FLAG-tagged MC4R expressed in HTLA cells assessed as induction of beta-arrestin recruitment to EC50 for agonist activity at human FLAG-tagged MC4R expressed in HEK293 cells assessed as induction of intracellular cAMP accumulation; format: functional, cell-based
[3] = target: Melanocortin receptor 4 (Mus musculus) (UniProt P56450); assay: Agonist activity at mouse MC4R expressed in HEK293 cells assessed as induction of intracellular cAMP accumulation after 2 hrs by AlphaScreen assay; format: functional, cell-based
How it was run: (§1)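 Stable HEK293 lines (G418 selection) carrying the receptor in pcDNA3, detached with Versene and resuspended in HBSS stimulation buffer containing 0.5 mM IBMX, 5 mM HEPES, 0.1% BSA, pH 7.4, with anti-cAMP acceptor beads; 10,000 cells/well. Ligand 10^-13 to 10^-4 M final, 2 h at room temperature in the dark, then donor beads in lysis buffer for 2 h. Duplicates, ≥3 experiments; curves normalized and flipped relative to controls.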

[4] = target: Melanocortin receptor 4 (Mus musculus) (UniProt P56450); assay: Decrease in protein-protein interaction of mouse Nano-Luc-tagged MC4R/mouse Halo-tagged MC4R homodimer expressed in HEK293 cells up to 10 mins by BRET assay; format: cell-based
Melanocortin receptor 4 [5] = target: T1, Melanocortin receptor 4; assay: Agonist activity at human FLAG-tagged MC4R expressed in HEK293 cells assessed as induction of intracellular cAMP accumulation at 10 uM after 2 hrs by AlphaScreen assay relative to NDP-MSH; format: functional, cell-based; how it was run: as §1
[6] = target: Melanocortin receptor 4 (Mus musculus) (UniProt P56450); assay: Effect on protein-protein interaction of mouse Nano-Luc-tagged MC4R/mouse Halo-tagged MC4R homodimer expressed in HEK293 cells at 10^-9 to 10^-5 M up to 10 mins by BRET assay; format: cell-based
Melanocortin receptor 4 [7] = target: T1, Melanocortin receptor 4; assay: Antagonist activity at human FLAG-tagged MC4R expressed in HEK293 cells assessed as reduction in NDP-MSH-induced intracellular cAMP accumulation after 2 hrs by AlphaScreen assay; format: functional, cell-based; conditions: read-out: pA2 (converted)
How it was run: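 Stable hMC4R-Flag HEK293 cells in IBMX-containing HBSS stimulation buffer with AlphaScreen cAMP beads, 10,000 cells/well, stimulated 2 h at room temperature. Antagonist ligands tested dose-dependently against NDP-MSH stimulation; pA2 from Schild regression. Duplicate points, at least three independent experiments.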

Melanocortin receptor 4 [8] = target: T1, Melanocortin receptor 4; assay: Agonist activity at human FLAG-tagged MC4R expressed in HEK293 cells assessed as induction of intracellular cAMP accumulation after 2 hrs by AlphaScreen assay; format: functional, cell-based

T1 sequence (P32245 whole entry): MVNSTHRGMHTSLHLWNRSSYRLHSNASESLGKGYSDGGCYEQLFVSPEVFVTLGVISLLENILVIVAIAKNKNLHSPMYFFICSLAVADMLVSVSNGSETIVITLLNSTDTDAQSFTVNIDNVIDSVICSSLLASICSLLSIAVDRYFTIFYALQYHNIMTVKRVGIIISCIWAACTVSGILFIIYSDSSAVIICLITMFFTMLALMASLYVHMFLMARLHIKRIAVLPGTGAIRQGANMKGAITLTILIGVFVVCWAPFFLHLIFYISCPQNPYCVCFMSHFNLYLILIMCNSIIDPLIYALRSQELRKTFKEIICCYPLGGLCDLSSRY
Sequence of Melanocortin receptor 4 (Mus musculus) (P56450 whole entry): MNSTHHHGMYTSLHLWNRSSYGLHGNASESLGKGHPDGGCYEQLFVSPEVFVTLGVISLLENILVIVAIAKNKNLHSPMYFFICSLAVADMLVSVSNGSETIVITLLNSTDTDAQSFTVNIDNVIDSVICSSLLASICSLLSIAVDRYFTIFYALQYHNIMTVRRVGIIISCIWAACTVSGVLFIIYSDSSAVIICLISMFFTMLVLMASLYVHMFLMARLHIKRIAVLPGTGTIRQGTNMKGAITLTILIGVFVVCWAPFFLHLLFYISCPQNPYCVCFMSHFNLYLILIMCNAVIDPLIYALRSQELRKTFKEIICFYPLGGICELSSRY

Row | Structure (SMILES) | Activity (Melanocortin receptor 4 [1]) | Ratio EC50 (Melanocortin receptor 4 [2]) | Activity [3] | Activity (Melanocortin receptor 4 [5]) | Kb (Melanocortin receptor 4 [7]) | also measured
1 | CC(=O)N[C@@H](Cc1cnc[nH]1)C(=O)N[C@H](Cc1ccccc1)C(=O)N[C@@H](CCCNC(=N)N)C(=O)N[C@@H](Cc1c[nH]c2ccccc12)C(=O)NCCCOCCOCCOCCCNC(=O)COCC(=O)N[C@@H](Cc1cnc[nH]1)C(=O)N[C@H](Cc1ccc2ccccc2c1)C(=O)N[C@@H](CCCNC(=N)N)C(=O)N[C@@H](Cc1c[nH]c2ccccc12)C(N)=O | 45% | 3000 | Active | – | – | –
2 | CC(=O)N[C@@H](Cc1cnc[nH]1)C(=O)N[C@H](Cc1ccccc1)C(=O)N[C@@H](CCCNC(=N)N)C(=O)N[C@@H](Cc1c[nH]c2ccccc12)C(N)=O | – | – | Active | – | – | Activity [4]: Dose-dependent effect
3 | CC(=O)N[C@@H](Cc1c[nH]cn1)C(=O)N[C@H](Cc1ccc2ccccc2c1)C(=O)N[C@@H](CCCN=C(N)N)C(=O)N[C@@H](Cc1c[nH]c2ccccc12)C(N)=O | 30% | – | inactive | 50% | – | Activity [6]: inactive
4 | CC(=O)N[C@@H](Cc1cnc[nH]1)C(=O)N[C@H](Cc1ccc2ccccc2c1)C(=O)N[C@@H](CCCNC(=N)N)C(=O)N[C@@H](Cc1c[nH]c2ccccc12)C(=O)NCCCOCCOCCOCCCNC(=O)COCC(=O)N[C@@H](Cc1cnc[nH]1)C(=O)N[C@H](Cc1ccc2ccccc2c1)C(=O)N[C@@H](CCCNC(=N)N)C(=O)N[C@@H](Cc1c[nH]c2ccccc12)C(N)=O | 10% | – | inactive | 70% | 15.8 nM | Activity [6]: inactive
5 | CC(=O)N[C@@H](Cc1cnc[nH]1)C(=O)N[C@H](Cc1ccccc1)C(=O)N[C@@H](CCCNC(=N)N)C(=O)N[C@@H](Cc1c[nH]c2ccccc12)C(=O)NCCCOCCOCCOCCCNC(=O)COCC(=O)N[C@@H](Cc1cnc[nH]1)C(=O)N[C@H](Cc1ccccc1)C(=O)N[C@@H](CCCNC(=N)N)C(=O)N[C@@H](Cc1c[nH]c2ccccc12)C(N)=O | – | – | Active | – | – | Activity [4]: Dose-dependent effect
6 | CC(=O)N[C@@H](Cc1cnc[nH]1)C(=O)N[C@H](Cc1ccc2ccccc2c1)C(=O)N[C@@H](CCCNC(=N)N)C(=O)N[C@@H](Cc1c[nH]c2ccccc12)C(=O)N1CCC[C@H]1C(=O)NCC(=O)N1CCC[C@H]1C(=O)NCC(=O)N1CCC[C@H]1C(=O)NCC(=O)N1CCC[C@H]1C(=O)NCC(=O)N1CCC[C@H]1C(=O)NCC(=O)N1CCC[C@H]1C(=O)NCC(N)=O (Ac-H[d2Nal]RWPGPGPGPGPGPG-NH2) | 30% | – | – | 55% | 52.5 nM | –
7 | CC(=O)N[C@@H](Cc1cnc[nH]1)C(=O)N[C@H](Cc1ccc2ccccc2c1)C(=O)N[C@@H](CCCNC(=N)N)C(=O)N[C@@H](Cc1c[nH]c2ccccc12)C(=O)N1CCC[C@H]1C(=O)NCC(=O)N1CCC[C@H]1C(=O)NCC(=O)N1CCC[C@H]1C(=O)NCC(=O)N1CCC[C@H]1C(=O)NCC(=O)N1CCC[C@H]1C(=O)NCC(=O)N1CCC[C@H]1C(=O)NCC(=O)N[C@@H](Cc1cnc[nH]1)C(=O)N[C@H](Cc1ccccc1)C(=O)N[C@@H](CCCNC(=N)N)C(=O)N[C@@H](Cc1c[nH]c2ccccc12)C(N)=O | 55% | 3000 | – | – | – | –
8 | CC(=O)N[C@@H](Cc1cnc[nH]1)C(=O)N[C@H](Cc1ccc2ccccc2c1)C(=O)N[C@@H](CCCNC(=N)N)C(=O)N[C@@H](Cc1c[nH]c2ccccc12)C(N)=O | – | – | – | – | 15.1 nM | –
9 | CC(=O)N[C@@H](Cc1cnc[nH]1)C(=O)N[C@H](Cc1ccc2ccccc2c1)C(=O)N[C@@H](CCCNC(=N)N)C(=O)N[C@@H](Cc1c[nH]c2ccccc12)C(=O)NCCCOCCOCCOCCCNC(=O)COCC(=O)NCCCOCCOCCOCCCNC(=O)COCC(=O)N[C@@H](Cc1cnc[nH]1)C(=O)N[C@H](Cc1ccccc1)C(=O)N[C@@H](CCCNC(=N)N)C(=O)N[C@@H](Cc1c[nH]c2ccccc12)C(N)=O | 25% | 3000 | – | – | – | EC50 (Melanocortin receptor 4 [8]): 5.9 nM
10 | CC(=O)N[C@@H](Cc1cnc[nH]1)C(=O)N[C@H](Cc1ccc2ccccc2c1)C(=O)N[C@@H](CCCNC(=N)N)C(=O)N[C@@H](Cc1c[nH]c2ccccc12)C(=O)NCCCOCCOCCOCCCNC(=O)COCC(=O)N[C@@H](Cc1cnc[nH]1)C(=O)N[C@H](Cc1ccccc1)C(=O)N[C@@H](CCCNC(=N)N)C(=O)N[C@@H](Cc1c[nH]c2ccccc12)C(N)=O | 20% | 3000 | – | – | – | –
11 | N=C(N)NCCC[C@H](NC(=O)[C@@H](Cc1ccc2ccccc2c1)NC(=O)[C@H](Cc1cnc[nH]1)NC(=O)COCC(=O)NCCCOCCOCCOCCCN)C(=O)N[C@@H](Cc1c[nH]c2ccccc12)C(N)=O | 20% | – | – | 50% | 13.5 nM | –
12 | CC(=O)N[C@@H](Cc1cnc[nH]1)C(=O)N[C@H](Cc1ccc2ccccc2c1)C(=O)N[C@@H](CCCNC(=N)N)C(=O)N[C@@H](Cc1c[nH]c2ccccc12)C(=O)NCCCOCCOCCOCCCNC(=O)COCC(N)=O | 15% | – | – | 55% | 7.59 nM | –
